High-throughput results from PubChem.
PG9 binder: PG9 antibody binding by small molecule | TR-FRET gp120-PG9 antibody binding | inhibition, % at 6.7 µM | 360,000 compounds, 0.43% hits; in the data active = inhibition above about 8.5%
MC4R barr agon: activates human MC4R beta-arrestin recruitment; 360,000 compounds, 0.98% hits; P32245; activation, % at 8.9 µM; AID 540308; U2OS MC4R beta-arrestin complementation, luminescence; percent of melanotan II response, DMSO zero;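 active = activation above a per-plate cutoff, the mean activation of sample wells on that plate plus 3 SD, cut at about 8% in these data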
Target sequence (P32245 whole entry, looked up): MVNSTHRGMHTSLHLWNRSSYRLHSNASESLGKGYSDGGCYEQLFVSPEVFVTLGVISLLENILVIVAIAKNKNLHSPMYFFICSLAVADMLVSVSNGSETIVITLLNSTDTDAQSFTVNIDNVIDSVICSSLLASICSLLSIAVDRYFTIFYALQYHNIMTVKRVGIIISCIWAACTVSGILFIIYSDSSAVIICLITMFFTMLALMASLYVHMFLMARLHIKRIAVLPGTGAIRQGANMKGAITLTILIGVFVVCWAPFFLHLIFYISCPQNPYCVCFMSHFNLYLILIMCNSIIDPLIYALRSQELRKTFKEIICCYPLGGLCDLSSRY
NR2E3 ag-1: human photoreceptor-specific nuclear receptor agonism. Q9Y5X4. CHO-S Gal4-NCOR/VP16-NR2E3 two-hybrid, luciferase. inhibition of corepressor binding, % at 3.98 µM. 360,000 compounds, 0.35% hits. AID 602229;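 active = inhibition above the mean of all tested compounds plus 3 SD, cut at about 70% in these data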;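 also: 0% = DMSO with NR2E3 transfected cells and 100% = cells lacking NR2E3 construct; higher means lower luciferase signal from less NR2E3 corepressor binding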
Target sequence (Q9Y5X4 whole entry, looked up, the tested form may be a part): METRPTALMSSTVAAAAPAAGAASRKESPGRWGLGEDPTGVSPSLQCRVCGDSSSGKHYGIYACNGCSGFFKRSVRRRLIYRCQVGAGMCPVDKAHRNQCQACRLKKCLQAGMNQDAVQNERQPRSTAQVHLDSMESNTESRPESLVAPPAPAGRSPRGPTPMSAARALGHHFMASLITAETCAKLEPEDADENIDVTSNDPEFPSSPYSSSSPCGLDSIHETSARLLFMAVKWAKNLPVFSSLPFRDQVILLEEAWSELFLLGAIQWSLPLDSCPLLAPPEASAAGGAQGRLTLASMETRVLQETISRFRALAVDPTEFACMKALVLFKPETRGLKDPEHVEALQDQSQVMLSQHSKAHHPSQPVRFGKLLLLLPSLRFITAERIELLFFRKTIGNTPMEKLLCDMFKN
NR2E3 ag-2: NR2E3 (human) agonism. Q9Y5X4. AID 2300. GST-NR2E3/biotin-RetCOR TR-FRET, 1536-well. inhibition of corepressor binding, % at 4.78 µM. 320,000 compounds, 0.12% hits;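 active = percent inhibition above the cutoff of mean plus 3 SD of all tested compounds, set per screening campaign, cut at about 20% in these data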;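 also: 0% = DMSO wells and 100% = biotin wells as full block of FRET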
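Assay system: NR2E3–RetCOR corepressor complex. Quantity: 1.35 nM GST-NR2E3. Buffer or medium: pH 7.5 Tris-based buffer. Reagent: biotinylated RetCOR corepressor at 7 nM final. Schedule: 5 h at 4 °C. Detection: TR-FRET, emission read at 617 and 671 nm. Replicates: one well per compound, singlicate testing.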
MC4R antagonist: antagonists of human melanocortin 4 receptor (MC4R) | MC4R-expressing cells, MTII-stimulated cAMP, LANCE TR-FRET | inhibition, % at 6.5 µM | 360,000 compounds, 0.48% hits;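 active = inhibition above its plate's cutoff, the mean of tested wells on that plate plus 3 SD, cut at about 29% in these data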;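 also: 0% = Melanotan II alone and 100% = Melanotan II plus saturating MCL0020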
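Assay system: human MC4R-expressing U2OS cells; reagent: Melanotan II stimulation of cells; dosing: 6.5 µM single dose; timing: compound 30 min, challenge 1 h, detection 1 h; signal: TR-FRET cAMP assay; replicates: one well per compound, no replicates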
NR1D1 modulator: modulates human Rev-erb alpha binding to DNA | AID 1259318 | P20393 | Rev-erbα–FITC-DNA binding, fluorescence polarization, 90 min | 370,000 compounds, 0.79% hits | activity, % at 10 µM;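 active = activity above about 14%, limit read from the data; passing the limit was not always enough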;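 also: 0% = DMSO wells with 35 nM protein and 100% = DMSO wells with 750 nM protein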
NR2E3 ag conf: NR2E3 agonism confirmed in two-hybrid assay | shares compounds with NR2E3 ag-1 | CHO-S mammalian two-hybrid NR2E3-NCOR, luciferase luminescence | inhibition, % at 3.98 µM | 2,300 compounds, 51% hits;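 active = average inhibition above a cutoff equal to the mean inhibition of all tested compounds plus one SD, cut at about 70% in these data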;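 also: 0% = DMSO in NR2E3 cells and 100% = DMSO in cells lacking NR2E3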
VP16 counter: GAL4-VP16 reporter inhibition in NR2E3 agonist counterscreen. CHO-S GAL4-VP16 luciferase reporter, luminescence. inhibition, % at 3.98 µM. 2,300 compounds, 29% hits. shares compounds with NR2E3 ag-1;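 active = mean inhibition above a cutoff equal to the average over all tested compounds plus one standard deviation, cut at about 70% in these data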;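 also: luciferase from a UAS reporter driven by GAL4-VP16 transactivation; 0% = DMSO with VP16-transfected cells and 100% = DMSO with cells lacking VP16; higher means less reporter light so more repression of VP16 activity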
* hit, by the source's call; . = no result given. Shown are actives, neighbours in structure and some others; about 2.7% of the full set was active somewhere.

SMILES | PG9 binder | MC4R barr agon | NR2E3 ag-1 | NR2E3 ag-2 | MC4R antagonist | NR1D1 modulator | NR2E3 ag conf | VP16 counter
NC(=O)c1ccsc1NC(=O)COC(=O)/C=C/c1ccc([N+](=O)[O-])cc1 | -1.3 | -1.5 | -8.5 | -0.7 | 3.5 | -19.9 | . | .
O=C(CN1C(=O)NC(Cc2ccccc2)C1=O)Nc1ccc(F)cc1 (centres undefined) | -0.9 | -1.6 | -9.3 | -3.8 | 6.2 | -0.6 | . | .
CN1CCN(Cc2nc3ccccc3c(=O)n2Cc2nc(-c3cccc([N+](=O)[O-])c3)cs2)CC1 | -1.2 | 0.8 | -28.8 | . | 14.7 | 4.7 | . | .
CC(=O)NNC(=O)c1cc2c3ccccc3n(C)c2s1 | -1.2 | -1.7 | -0.5 | -4.0 | -2.8 | 3.7 | . | .
COc1cc2cc(C(=O)Nc3ccc4c(c3)OCCO4)[nH]c2cc1OC | -1.6 | -1.5 | 56.7 | 2.7 | 0.9 | 3.3 | 33.6 | -4.2
COC(=O)c1ccc(NC(=O)c2ccc3c(c2)NC(=O)C2CCCN32)cc1 (centres undefined) | . | . | . | 3.6 | . | . | . | .
Cc1nn(-c2ccccc2)c2nc(N)c(C#N)c(-c3ccc(F)cc3)c12 | -0.6 | -0.3 | -27.1 | -0.1 | 11.0 | 5.2 | . | .
CCCCn1c(CCc2ccccc2)nc2cc3[nH]c(=O)c(C(C)C)nc3cc21 | -0.1 | 5.7 | 7.2 | 1.9 | -5.5 | -1.3 | . | .
COc1ccc(CCNC(=O)CSc2cn(Cc3cccc(C)c3)c3ccccc23)cc1OC | -1.1 | 0.2 | -3.8 | -1.0 | 13.3 | -8.2 | . | .
Cc1cccc(NC(=S)N=Nc2c(O)n(CN3CCOCC3)c3ccccc23)c1C | -0.9 | 0.2 | 71.7* | 0.2 | -5.1 | 3.5 | 15.0 | 21.9
CCN1CCN(Cc2c(O)ccc3c(=O)c(-c4ccc(OC)c(OC)c4)c(C)oc23)CC1 | -0.9 | 0.7 | -4.0 | 1.3 | 0.0 | 3.0 | . | .
Cc1ccc(C)c(NC(=S)c2ccccn2)c1 | 1.1 | -0.6 | 54.1 | 0.9 | -5.2 | 7.1 | -20.1 | -75.2
Cc1ccccc1NC(=O)C(=O)NCCc1ccccc1 | -1.8 | 1.5 | -8.3 | 2.0 | 6.1 | -1.2 | . | .
COc1ccc(CCNc2nc(=S)[nH]c3cc(OC)c(OC)cc23)cc1OC | -0.2 | -1.0 | -6.5 | 3.4 | -0.7 | 0.1 | . | .
O=C(NNC(=S)NC1CCCCC1)c1ccc(Cl)s1 | -0.5 | -1.5 | -54.0 | -2.5 | -2.8 | 3.2 | . | .
CN(C(=O)CSc1cc(C(=O)c2nccn2C)c2ccccc2n1)c1ccccc1 | -0.6 | 1.4 | 80.8* | -0.8 | 13.4 | 4.4 | 78.3* | 61.4
CC1(C(=O)N/N=C/c2ccc([N+](=O)[O-])o2)CC1(Br)Br (centres undefined) | -0.7 | -1.8 | 4.1 | 0.1 | 0.4 | 5.1 | . | .
O=C(CCCN1C(=O)/C(=C/c2ccc3c(c2)OCO3)SC1=S)Nc1cccc(C(=O)O)c1 | -1.5 | -2.8 | 66.4 | 3.5 | 8.0 | -1.3 | 43.2 | 67.6
COc1ccc(S(=O)(=O)Nc2ccc(Cc3ccncc3)cc2)cc1OC | 1.2 | -0.1 | 60.9 | 0.7 | 5.4 | 1.9 | 71.6* | 66.9
CCOC(=O)C(=O)NNc1ccc(F)cc1 | -0.8 | 4.2 | 65.2 | -0.3 | 3.6 | -3.2 | 11.6 | -4.5
COc1cc(-c2coc3c(C(=O)NCc4ccc(OC)c(OC)c4)cccc23)ccc1O | -1.6 | -1.4 | 52.8 | . | 4.4 | 2.5 | 60.9 | 30.0
CCn1c(CC(=O)Nc2cccc(OC)c2)nnc1SCC(=O)N1CCN(c2ccccc2)CC1 | -3.6 | 0.1 | 14.0 | 3.7 | 4.3 | -4.7 | . | .
COc1ccc(-[n+]2c(C)cc(/C=C3\Sc4ccccc4N3C)cc2C)cc1 | -21.6 | -2.2 | 92.5* | -7.7 | -32.1 | 15.5 | 98.6* | 92.4*
Cc1ccc(C(=O)C2=C(O)C(=O)N(Cc3ccco3)C2c2ccc(N(C)C)cc2)o1 (centres undefined) | -2.1 | -4.0 | -22.3 | 10.0 | 6.3 | -5.0 | . | .
O=C(Nc1cccc(Cl)c1)c1cc(N=Nc2ccc([N+](=O)[O-])cc2Cl)ccc1O | 0.0 | -4.9 | 71.3* | 2.5 | -0.3 | -25.8 | 100.3* | 92.4*
SMILES | PG9 binder | MC4R barr agon | NR2E3 ag-1 | NR2E3 ag-2 | MC4R antagonist | NR1D1 modulator | NR2E3 ag conf | VP16 counter
Cc1cccc(-n2ncc3c(N(C)C4CCCCC4)ncnc32)c1 | -1.0 | 0.9 | 72.8* | -1.0 | -6.7 | -1.7 | 45.8 | 44.0
Cc1ccccc1OCC(=O)OCC(=O)c1ccc(-c2ccccc2)cc1 | -3.3 | 0.5 | 7.8 | 1.4 | 4.4 | 11.7 | . | .
COc1cccc2c1OC[C@@H](CO)[C@H]2N(C)C(=O)Nc1ccc(Cl)cc1Cl | -2.0 | 1.8 | 48.5 | 2.5 | 10.9 | 1.9 | 10.7 | 29.7
Cc1cccc(Nc2nc(N3CCOCC3)nc(N3CCOCC3)n2)c1 | 1.1 | 3.1 | 56.9 | 2.3 | 21.4 | 2.0 | 55.6 | 29.5
FC(F)(F)c1cccc(CN2CCN(c3ncccn3)CC2)c1 | 1.3 | 0.7 | 5.0 | -1.9 | 5.8 | 6.9 | . | .
Cn1c(CN2CCN(CC#N)CC2)c(C#N)c2ccccc21 | 1.5 | 0.2 | -25.6 | 0.0 | -5.1 | -2.6 | . | .
C/C(=N\NC(=O)c1cc2ccccc2cc1O)c1ccc2c(c1)OCO2 | -1.1 | -1.4 | -7.7 | 0.1 | -1.5 | 0.9 | . | .
O=C(Nc1nc(-c2ccccc2)cs1)c1ccccc1NS(=O)(=O)c1ccc(F)cc1 | -4.1 | 0.9 | 95.3* | 3.9 | 19.9 | -2.9 | 99.0* | 85.3*
O=C(OC(c1ccccc1)c1nccc2ccccc12)c1ccccc1 (centres undefined) | -0.5 | 1.4 | 75.4* | . | 3.8 | 1.0 | 71.1* | 30.8
COc1ccccc1N(C)S(=O)(=O)c1ccc(C(=O)OCC(=O)N(C)c2ccccc2)cc1 | -0.3 | -2.7 | -16.6 | 4.8 | 4.3 | -10.8 | . | .
CNC(=S)NN=C(C)CCCC(C)=NNC(=S)NC | 1.3 | -1.5 | 48.2 | . | 3.1 | 8.5 | -2.2 | -7.5
CC(C)CCNC(=O)Cc1c(C(=O)O)[nH]c2ccc(Cl)cc12 | 1.6 | -1.6 | 3.1 | 3.3 | 2.5 | -4.0 | . | .
CCCC(=O)O[C@H]1C[C@@H](C)N(C(=O)c2ccccc2)c2ccc(C)cc21 | 1.1 | 2.6 | 3.7 | -2.9 | -4.0 | 2.0 | . | .
Cc1ccc(S(=O)(=O)N2[C@@H](c3ccc(C(C)(C)C)cc3)C(C(=O)O)=CC[C@H]2c2cccc(Cl)c2)cc1 | -2.4 | 2.4 | 83.8* | . | -0.7 | -7.1 | 69.8 | 28.5
O=c1c2c([nH]n1-c1ccccc1)C[C@@H](C1CCCCC1)O[C@H]2c1ccc(F)cc1 | . | . | 57.0 | . | . | . | 10.0 | -17.5
Cc1ccc(Cl)cc1N1CCN(C(=O)CN(C2CCCCC2)S(C)(=O)=O)CC1 | 1.8 | 0.3 | 52.7 | 3.1 | 2.7 | 1.7 | 61.2 | 61.2
